assay: Toxicity liver stage against HepG2, at 10uM; type: cell-based; set-up: test concentration 10 uM, cell line HepG2-A16-CD81EGFP; conditions: human, HepG2-A16-CD81EGFP cells; read-out: INHIBITION
Summary of the method: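 Uninfected HepG2-A16-CD81EGFP cells, 3 × 10^3 per well, 1536-well, plated on prespotted compound at 10 μM final, parasite-free screening media added to match infected plates; puromycin 10 μM positive, DMSO 0.5% negative; run in parallel with 48 h PbLuc assay at 37 °C, 5% CO2; viability by CellTiter-Glo luminescence, normalized to controls.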

SMILES	cytotoxicity at 10 µM [%]
CCCc1ccc2oc(C(=O)N3CCN(CCC(N)=O)CC3)c(C)c2c1	0.424
CCCn1nnnc1COc1cc(OC)ccc1C(=O)OC	-2.04
O=C(NC[C@H]1OC[C@@H](NC2CCC2)[C@@H]1O)c1cccs1	1.76
c1ccc(-c2nnc([C@H]3CCN(C4CCOCC4)C3)o2)cc1	-1.05
CCC1CN(CC(=O)NCCN2CCCC2)c2ccccc2S1 (stereo not given)	-13.1
COCCNC(=O)c1cccnc1Sc1cc(OC)ccc1OC	0.734
Cc1ccc(-c2nnc(CN3CCN(c4ccccn4)CC3)o2)cc1	-5.34
CN1CC[C@H](N(C)Cc2ccccc2)C[C@H](O)C1	-0.895
O=S(=O)(NCC(O)c1cccs1)c1ccccc1Cl (stereo not given)	-67
O=C1CC[C@@H]2[C@@H](CCN2C(=O)C2CCOCC2)N1CC1CC1	10.9
COc1cccc(S(=O)(=O)N2CCCc3c(OC)nn(C)c3C2)c1	-120
Cc1ccnc(OC[C@]23COC[C@H]2CN(C(=O)c2ncccn2)C3)n1	-3.18
CCOCC1CN(C(=O)c2ccco2)Cc2cnn(C)c21 (stereo not given)	6.14
Cc1ccc(N2CCc3ncc(CNc4ccccn4)n3CC2)nn1	5.41
O=C(O)c1nnn(-c2ccc(C(F)(F)F)cc2)c1-c1ccncc1	7.33
CCOCCCNC(=O)CN(c1ccc(C)c(C)c1)S(C)(=O)=O	7.74
Cn1cc(C(=O)NC[C@@H]2OC[C@H]3CN(S(C)(=O)=O)CC[C@H]32)cn1	-9.12
COc1ccc(C2=Nn3c(CCCN)nnc3-c3ccccc3C2)cc1	3.07
CSCc1cccc(S(=O)(=O)NCCCN2CCOCC2)c1	-8.63
O[C@@H]1C[C@H]2CN(Cc3ccccc3)[C@H](Cc3ccccc3)CN2C1	-0.658
CC(c1nc(-c2cccnc2)no1)N(C)CCCOc1ccccc1 (stereo not given)	-2.14
CN(Cc1nnc2n1CCC2)C(=O)c1ccc(=O)n(C)n1	-8.16
N#CC(NC(=O)CNC(=O)c1ccccc1)c1ccsc1 (stereo not given)	1.8
O=C(NCCc1ccn(-c2ccc(F)cc2)n1)C1CCCOC1 (stereo not given)	6.65
CC(C)C(Sc1cccs1)C(=O)NCc1cccnc1 (stereo not given)	-5.15
COc1ccccc1CN(CC1CCCO1)C(=O)c1csnn1 (stereo not given)	-0.636
COCc1nc2cc(NCc3ccncc3)ccc2o1	-3.3

SMILES	cytotoxicity at 10 µM [%]
CC(CNC(=O)N1CCN(c2cnccn2)CC1)Cc1cccs1 (stereo not given)	1.7
N#Cc1cccc(NC(=O)N[C@H](CO)c2ccccc2)c1	-12.2
N#Cc1ccc(OCCOc2ccccc2C(=O)N2CCOCC2)cc1	-7.38
CS(=O)(=O)NCC1CCCN(Cc2ccc(F)c3cccnc23)C1 (stereo not given)	-12.6
COc1cc(C)sc1C(=O)N1CCC(Nc2cccnc2)CC1	-5.07
Cc1cc(NC(C)c2n[nH]c(C)n2)n2nc(C)c(C)c2n1 (stereo not given)	-11.4
CC(C)=CCCC1(C)CCC(=O)N(CCNc2nc(C)cc(=O)[nH]2)C1 (stereo not given)	3.18
COc1ccccc1C(=O)C1CCCN(c2cc(C#N)ccn2)C1 (stereo not given)	7.56
COc1nc(C)c(C(=O)N2CCC(C(O)Cc3ccccc3)CC2)s1 (stereo not given)	4.18
NC1(C(=O)N2CCC(c3cc(-c4ccccc4Cl)n[nH]3)CC2)CCC1	-3.66
Cc1ccc(C(=O)N2CC(Oc3ccccc3C)C2)s1	17.1
CCc1nccn1CCCNC(=O)CN1CCN(c2ncccn2)CC1	-7.54
CSc1ccc(CN(CCO)C(=O)CCNC(C)=O)cc1	5.42
Cc1ccc(OCC2CCCN(C(=O)CCn3ccccc3=O)C2)cc1 (stereo not given)	-4.27
CC(C)(CN1CCC(Cc2ccc(C(=O)O)cc2)C1)N1CCOCC1 (stereo not given)	2.17
CC(=O)C1(c2ccccc2)CCN(C(=O)c2ccn3nnnc3c2)CC1	-4.97
CC(Cc1cn(CCc2n[nH]c(=O)[nH]2)nn1)c1ccccc1 (stereo not given)	-0.591
Cc1nnsc1CN(C)C(=O)c1ccc(CSc2nnc[nH]2)o1	-3.33
Cn1cc(Cl)cc1C(=O)N1CCC2(CCCN(CC3CC3)C2=O)C1 (stereo not given)	1.96
Cc1cccnc1N1CCN(Cc2cc(O)c3cccc(F)c3n2)CC1	2.2
Cc1nc2c(c(N3CCC(CCn4cccn4)CC3)n1)CCNCC2	4.3
CCS(=O)(=O)N[C@H]1CN(CC(C)(C)N2CCOCC2)C[C@@H]1C1CC1	1.04
O=C([C@@H](O)Cc1ccccc1)N1CCCn2cncc2C1	2.55
CC(C)=CCN1C[C@@H]2CN(C(=O)c3cnccc3C)C[C@]2(C(=O)O)C1	2.85
Cc1cc(C(F)(F)F)cc(=O)n1CCn1cc(Cl)cn1	0.382
CC(C)(C)N1CC(C(=O)N2CC(Oc3ccc(F)cc3)C2)CC1=O (stereo not given)	1.88
c1ccc(C2CCCN(Cc3cc4n(n3)CCNC4)CC2)cc1 (stereo not given)	1.9

SMILES	cytotoxicity at 10 µM [%]
Cc1ccc(OCC2CCCN(C(=O)Cn3ccccc3=O)C2)cc1 (stereo not given)	0.55
COCCN1CCCC(c2nc3c([nH]2)CC(C)(C)CNC3=O)C1 (stereo not given)	-11.6
Cc1cccnc1NCCNC(=O)[C@H]1CNC[C@@H](C(=O)N2CCCC2)C1	-11.3
COc1ncccc1C(=O)NCC(C)Oc1cccnc1 (stereo not given)	-8.45
COCCN(C)C(=O)Cn1cccc(OC)c1=O	-14.8
c1csc(-c2nc(CNC3CCc4ncnn4C3)co2)c1 (stereo not given)	-5.69
Cc1cnn(CCNCC(=O)NCc2ccccc2)c1	-4.25
CC(NC(=O)NCC1(N2CCCCC2)CCCCC1)c1nncn1C (stereo not given)	-9.78
CN(Cc1nnc(-c2ccco2)o1)C1CCCN(c2cccnn2)C1 (stereo not given)	-7.39
COc1cccc(COCC(=O)N2CCCC(n3ccnc3C)C2)c1 (stereo not given)	-7.77
Clc1ccccc1-c1nc(CNCCn2cccn2)cs1	-3.45
O=C(c1cnc(-c2cccs2)s1)N1CCCN2CCCC2C1 (stereo not given)	-13.9
Cc1cccc(C(=O)NCc2ccnc(N(C)C)c2)n1	3.22
Cn1cnnc1C1CCCN(C(=O)NCCNc2ccccn2)C1 (stereo not given)	2.21
Cc1c[nH]nc1C1CCCN1Cc1nccn1C (stereo not given)	-3.34
CS(=O)(=O)N1CCO[C@@H]2CN(Cc3ccncc3)C[C@@H]2C1	4.5
Cc1occc1C(=O)N1CCOCC2(CCN(Cc3nccs3)C2)C1 (stereo not given)	-6.34
NCCc1c(-c2ccccc2)[nH][nH]c1=O	5.95
CN(C)C(=O)[C@H]1C[C@H]2[C@H](CCN2Cc2ccc3c(c2)OCO3)O1	2.36
Fc1cnc(N2CC[C@@H]3O[C@@H](COCc4ccccn4)CC[C@@H]32)nc1	1.9
Cc1cccc(CN2CC[C@@H]3[C@@H](CO[C@H]3CNc3ncccn3)C2)n1	-5.55
COCC1CC2(CCN(Cc3cnn(C)c3)CC2)CN1c1ncccn1 (stereo not given)	-8.19
Cc1noc(C)c1CN1CCO[C@H]2CN(Cc3cncn3C)C[C@H]21	-1.62
CN1CCC(NC(=O)[C@H]2CC[C@@H]3[C@@H](CCN3c3ncccn3)O2)CC1	7.43
CC(=O)c1cc(C(=O)N2CC[C@H]3CC[C@@H](C2)N3C)c(=O)[nH]c1C	11.4
C=c1ccoc1=C1NN=C(CNCC2CCCN2c2cccnn2)O1 (stereo not given)	-13.7

Reference: ChEMBL document CHEMBL4513216, “Probing the Open Global Health Chemical Diversity Library for Multistage-Active Starting Points for Next-Generation Antimalarials” (ACS Infect Dis, 2020)
